Assay results reported in ChEMBL document CHEMBL4834402, “Discovery of TAK-981, a First-in-Class Inhibitor of SUMO-Activating Enzyme for the Treatment of Cancer” (J Med Chem, 2021).
One block for each compound: values may come before it. Active and inactive are the calls of the source. No cut-off for these calls is given here.

Key:
[1] = Volume of distribution at steady state in rat plasma at 1 mg/kg, iv; format: ADME, organism-based; conditions: read-out: Vdss
[2] = Apparent permeability across apical to basolateral side in human Caco2 cells; format: ADME, cell-based; conditions: Caco-2
HCT-116 [3] = assay: Antitumor activity against human HCT116 cells xenografted in sc dosed NCr nude mouse assessed as tumor growth inhibition administered on day 1, 2, 8, 9, 15, […] and […] by vernier caliper method; format: functional, organism-based; conditions: dose 150.0 mg/kg, time 21.0 day
[4] = Clearance in rat plasma at 1 mg/kg, iv; format: ADME, organism-based; conditions: in vivo
[5] = Lipophilicity, logD of compound at pH 7.4; format: physicochemical; conditions: buffer
HCT-116 [6] = assay: Cytotoxicity against human HCT116 cells assessed as reduction in cell viability after 72 hrs by CellTiter-Glo luminescent assay; format: functional, cell-based; conditions: HCT-116, 72 h
NEDD8 activating enzyme = target: T1, NEDD8 activating enzyme (Homo sapiens, UniProt Q8TBC4); assay: Inhibition of recombinant NAE (unknown origin) in presence of ATP at Km concentration by HTRF assay; format: protein-complex assay
T1 sequence (Q8TBC4 whole entry): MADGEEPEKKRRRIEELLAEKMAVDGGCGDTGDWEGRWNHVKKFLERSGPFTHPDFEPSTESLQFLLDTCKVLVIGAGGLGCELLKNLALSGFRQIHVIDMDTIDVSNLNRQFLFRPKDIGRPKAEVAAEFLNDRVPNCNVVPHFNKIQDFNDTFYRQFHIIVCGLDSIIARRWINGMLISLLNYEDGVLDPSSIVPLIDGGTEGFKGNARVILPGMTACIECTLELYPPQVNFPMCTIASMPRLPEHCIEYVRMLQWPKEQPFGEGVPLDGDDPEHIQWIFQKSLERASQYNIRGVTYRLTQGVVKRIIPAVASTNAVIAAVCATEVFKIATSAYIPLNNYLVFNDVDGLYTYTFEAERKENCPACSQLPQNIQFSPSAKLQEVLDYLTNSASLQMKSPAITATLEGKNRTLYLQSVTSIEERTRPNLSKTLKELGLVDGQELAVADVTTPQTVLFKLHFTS
T1 sequence (Q13564 whole entry): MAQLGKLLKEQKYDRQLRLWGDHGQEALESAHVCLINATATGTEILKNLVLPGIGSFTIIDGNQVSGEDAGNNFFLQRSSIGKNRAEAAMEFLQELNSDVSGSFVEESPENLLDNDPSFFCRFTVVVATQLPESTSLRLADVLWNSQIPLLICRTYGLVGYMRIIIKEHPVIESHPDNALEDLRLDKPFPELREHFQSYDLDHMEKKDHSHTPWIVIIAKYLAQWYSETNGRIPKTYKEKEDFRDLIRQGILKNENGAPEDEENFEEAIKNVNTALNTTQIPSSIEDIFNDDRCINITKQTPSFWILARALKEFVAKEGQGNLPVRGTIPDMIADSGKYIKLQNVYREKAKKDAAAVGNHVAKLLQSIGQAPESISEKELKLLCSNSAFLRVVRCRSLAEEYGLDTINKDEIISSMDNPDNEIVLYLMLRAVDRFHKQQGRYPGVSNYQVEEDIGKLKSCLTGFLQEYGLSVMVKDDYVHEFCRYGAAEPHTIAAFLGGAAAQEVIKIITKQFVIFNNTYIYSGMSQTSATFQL

[7] = Half life in rat plasma at 1 mg/kg, iv; format: ADME, organism-based
HCT-116 [8] = assay: Antitumor activity against human HCT116 cells xenografted in sc dosed NCr nude mouse assessed as tumor growth inhibition administered twice per day for 21 days by vernier caliper method; format: functional, organism-based; conditions: dose 150.0 mg/kg, time 21.0 day
Procedure, shortened: (§1)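 Female NCr nude mice with HCT-116 tumors, n = 10/arm, dosed subcutaneously until Day 21. Schedules were BID x21 (days 1–21) or BID BIW (days 1, 4, 8, 11, 15, 18, 21).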

[9] = AUC in rat plasma at 10 mg/kg, po; format: ADME, organism-based; set-up: dose 10 mg/kg
[10] = AUC in rat plasma at 1 mg/kg, iv; format: ADME, organism-based; set-up: dose 1 mg/kg
[11] = Oral bioavailability in rat blood at 10 mg/kg; format: ADME, organism-based
[12] = Clearance in rat blood at 1 mg/kg, iv; format: ADME, organism-based; conditions: in vivo
OCI-Ly10 [13] = assay: Cytotoxicity against human OCI-LY10 cells assessed as reduction in cell viability after 72 hrs by CellTiter-Glo luminescent assay; format: functional, cell-based; conditions: OCI-Ly10, 72 h
[14] = AUC in rat blood at 1 mg/kg, iv; format: ADME, organism-based; set-up: dose 1 mg/kg
[15] = Volume of distribution at steady state in rat blood at 1 mg/kg, iv; format: ADME, organism-based; conditions: read-out: Vdss
[16] = AUC in rat blood at 10 mg/kg, po; format: ADME, organism-based; set-up: dose 10 mg/kg
HCT-116 [17] = assay: Antitumor activity against human HCT116 cells xenografted in sc dosed NCr nude mouse assessed as tumor growth inhibition administered on day 1, 4, 8, 11, 15, 18 and 21 by vernier caliper method; format: functional, organism-based; conditions: dose 200.0 mg/kg, time 21.0 day; procedure, shortened: as §1
Carbonic anhydrase 1 = Carbonic anhydrase 1 (Homo sapiens, UniProt P00915); assay: Inhibition of human erythrocyte CA1 using fluorescein diacetate as substrate at […] by fluorometric esterase assay
Carbonic anhydrase 1, sequence (P00915 whole entry): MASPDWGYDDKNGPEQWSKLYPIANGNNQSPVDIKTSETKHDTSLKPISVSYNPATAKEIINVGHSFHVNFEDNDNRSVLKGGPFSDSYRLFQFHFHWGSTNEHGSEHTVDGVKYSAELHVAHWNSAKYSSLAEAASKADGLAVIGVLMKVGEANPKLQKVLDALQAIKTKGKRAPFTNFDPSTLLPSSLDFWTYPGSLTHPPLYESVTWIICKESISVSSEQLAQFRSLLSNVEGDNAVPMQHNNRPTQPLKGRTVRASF

[18] = Half life in rat blood at 1 mg/kg, iv; format: ADME, organism-based
[19] = Oral bioavailability in rat plasma at 10 mg/kg; format: ADME, organism-based
[20] = Apparent permeability across basolateral to apical side in human Caco2 cells; format: ADME, cell-based; conditions: Caco-2
[21] = Dissociation constant , pKa of the compound; format: physicochemical
[22] = target: T2, SUMO-activating enzyme (Homo sapiens) (UniProt Q9UBE0+Q9UBT2); assay: Inhibition of SAE in human HCT116 cells xenografted in NCr nude mouse assessed as reduction in SUMO2/3 protein conjugates at 50 mg/kg, iv and measured up to 16 hrs by immunohistochemistry analysis; format: organism-based; conditions: HCT-116
Procedure, shortened: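 HCT-116 tumors in female Ncr nude mice, n = 3 per time point, after a single IV dose at t = 0. SUMO2/3 conjugation in tumors measured by IHC at 2, 4, 8 and 16 h. Read-out is nuclei staining positive for SUMO2/3 conjugates over total nuclei, normalized to vehicle-treated animals (time = 0 h), expressed as percent inhibition.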

OCI-Ly10 [23] = assay: Antitumor activity against human OCI-Ly10 cells xenografted in CB17 SCID mouse assessed as tumor growth inhibition at 50 mg/kg, sc mg/kg administered once daily for 21 days and measured twice weekly; format: functional, organism-based; conditions: time 21.0 day
Procedure, shortened: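 Female CB17 SCID mice carrying OCI-Ly10 tumors (~200 mm3) were randomized, n = 8/group, with treatment from Day 1. Schedules were QD x21 (Days 1–21) or QD x3/week (three consecutive dosing days, four off). Tumor volume was measured twice weekly.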

HCT-116 [24] = assay: Antitumor activity against human HCT-116 cells xenografted in Ncr/nude mouse assessed as tumor growth inhibition at 50 mg/kg, sc administered once daily for 21 days and measured twice weekly; format: functional, organism-based; conditions: time 21.0 day
Procedure, shortened: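 Female Ncr/nude mice carrying HCT-116 tumors (~200 mm3) were randomized, n = 8/group, with treatment from Day 1. Schedules were QD x21 (Days 1–21) or QD x3/week (three consecutive dosing days, four off). Tumor volume was measured twice weekly.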

[25] = target: T2, SUMO-activating enzyme (Homo sapiens); assay: Inhibition of SAE in human HCT116 cells xenografted in NCr nude mouse assessed as improvement in SUMO-inhibitor adduct durability at 50 mg/kg, iv and measured up to 16 hrs by mass spectrometry; format: organism-based; conditions: HCT-116
Procedure, shortened: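 Single IV dose at t = 0 to female Ncr nude mice bearing HCT-116 tumors, n = 3 per time point. Tumors harvested 2, 4, 8 and 16 h post-injection. Read-out is the adduct/SAE ratio: quantity of SUMO-compound adduct over quantity of total SAE enzyme, both measured by mass spectrometry. Values are averaged per time point.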

Vd [1]: 5.1 L/kg
Papp A→B [2]: 1.2 ×10⁻⁶ cm/s
clearance [4]: 85 mL/min/kg
logD [5]: 2.6
IC50 (NEDD8 activating enzyme): 228 nM
half-life [7]: 0.9 h
AUC [9]: 0.1 µM·h
AUC [10]: 0.4 µM·h
bioavailability [11]: 6.9%
clearance [12]: 1.67 mL/min/kg
AUC [14]: 19.1 µM·h
Vd [15]: 0.1 L/kg
AUC [16]: 10.8 µM·h
IC50 (Carbonic anhydrase 1): 50 nM
half-life [18]: 1.2 h
bioavailability [19]: 7.1%
Papp B→A [20]: 64 ×10⁻⁶ cm/s
pKa [21]: 3.6
SMILES: NS(=O)(=O)OC[C@H]1C[C@@H](Nc2ncncc2C(=O)c2ccn(Cc3cccc(Br)c3)n2)C[C@@H]1O
Activity (HCT-116 [3]): Dose-Dependent Effect
EC50 (HCT-116 [6]): 90 nM
Activity (HCT-116 [8]): Dose-Dependent Effect
EC50 (OCI-Ly10 [13]): 55 nM
Activity (HCT-116 [17]): Dose-Dependent Effect

SMILES: Cc1sc(C(=O)c2cncnc2N[C@@H]2C[C@H](COS(N)(=O)=O)[C@@H](O)C2)cc1C1OCCc2ccc(Cl)cc21 (stereo in doubt)
inhibition [22]: Active
Activity (OCI-Ly10 [23]): Active
Activity (HCT-116 [24]): Active
inhibition [25]: Active
